Active and inactive are the calls of the source. The calls are words filed in the database; no cut-off is given here.
How the values were obtained:
Mus musculus [1] = experiment: Antiinflammatory activity in Balb/c mouse model of LPS-induced endotoxemia assessed as reduction in serum IL6 level at 1 mg/kg, ip pretreated for 1 hr followed by LPS-challenge measured after 2 hrs by ELISA; assay type: functional, organism-based
In short: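 BALB/c mice were dosed with 1 mg·kg−1 i.p. 1 h before LPS 10 mg·kg−1 i.p. Serum was taken 2 h later, and TNF-α, IL-6 and IL-10 were measured by sandwich ELISA. Means ± SEM.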

BMDC [2] = experiment: Cytotoxicity against C57BL/6 mouse BMDC assessed as effect on cell viability up to 100 uM after 24 hrs by luminescence assay; assay type: cell-based
In short: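 BMDCs came from C57BL/6 marrow cultured 7 days with 10 ng·mL−1 GM-CSF. Cells at 1 × 10^4 per well were incubated 24 h with 6.25–200 μM compound, with DMSO and H2O2 controls. Viability was read as ATP by luminescence. Means ± SEM.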

Mus musculus [3] = experiment: Antiseptic activity in Balb/c mouse model of Escherichia coli K1 infection-induced sepsis assessed as reduction in serum IL6 level at 1 mg/kg, ip pretreated for 1 hr followed by Escherichia coli K1 infection measured after 2 hrs by ELISA; assay type: functional, organism-based
In short: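 BALB/c mice received 1 mg·kg−1 i.p. 1 h before i.p. E. coli K1 RS218, 1 × 10^6 CFU per mouse. Serum was collected at 2 h, and TNF-α, IL-6 and IL-10 were quantified by sandwich ELISA. Means ± SEM.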

BMDC [4] = experiment: Inhibition of LPS-induced immune response in C57BL/6 mouse BMDC assessed as reduction in IL-12p70 secretion at 25 uM treated 6 hrs post LPS-challenge measured after 30 mins by ELISA; assay type: functional, cell-based
In short: (§1)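 Bone marrow DCs from 6-week-old female C57BL/6 mice, RBC-lysed, cultured in RPMI-1640/10% FBS with 10 ng/mL rmGM-CSF, 37 °C, 5% CO2. Cells given LPS 50 ng/mL for 6 h, then 25 μM compound added for 30, 60, 90 or 120 min. Supernatant TNF-α, IL-6, IL-10, IL-12p70 measured by sandwich ELISA. Mean ± SEM, compared with LPS-only DCs.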

Mus musculus [5] = experiment: Antiinflammatory activity in Balb/c mouse model of LPS-induced endotoxemia assessed as increase in IL10 producing Tr1 population in splenocyte at 1 mg/kg, ip pretreated for 1 hr followed by LPS-challenge measured after 12 hrs by flow cytometric analysis; assay type: functional, organism-based
Mus musculus [6] = experiment: Antiinflammatory activity in Balb/c mouse model of LPS-induced endotoxemia assessed as reduction in serum AST level at 1 mg/kg, ip pretreated for 1 hr followed by LPS-challenge measured after 12 hrs by ELISA; assay type: functional, organism-based
In short: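 In BALB/c mice, 1 mg·kg−1 i.p. was given 1 h before LPS 10 mg·kg−1 i.p. After 12 h, serum AST, ALT and BUN were measured by ELISA. Means ± SEM.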

BMDC [7] = experiment: Inhibition of LPS-induced immune response in C57BL/6 mouse BMDC assessed as reduction in IL-12p70 secretion at 25 uM treated 6 hrs post LPS-challenge measured after 60 to 120 mins by ELISA; assay type: functional, cell-based; in short: as §1
BMDC [8] = experiment: Inhibition of LPS-induced immune response in C57BL/6 mouse BMDC assessed as reduction in IL-6 secretion at 25 uM treated 6 hrs post LPS-challenge measured after 30 mins by ELISA; assay type: functional, cell-based; in short: as §1
BMDC [9] = experiment: Inhibition of Escherichia coli K1 infection-induced immune response in C57BL/6 mouse BMDC assessed as reduction in IL-12p70 secretion at 25 uM pretreated for 60 to 120 mins followed by Escherichia coli K1 infection for 6 hrs by ELISA; assay type: functional, cell-based
In short: (§2)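 BMDCs from C57BL/6 mice were given 25 μM compound and E. coli K1, […]. Timing was: compound 30 min before a 6 h infection; cotreatment for 6 h; or compound for 30–120 min with 6 h infection. Supernatant cytokines (TNF-α, IL-6, IL-10, IL-12p70) were measured by ELISA. At least three experiments in triplicate.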

BMDC [10] = experiment: Inhibition of Escherichia coli DH5alpha infection-induced immune response in C57BL/6 mouse BMDC assessed as reduction in IL-6 secretion at 25 uM pretreated for 30 mins followed by Escherichia coli DH5alpha infection for 6 hrs by ELISA; assay type: functional, cell-based
In short: (§3)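 C57BL/6 BMDCs received 25 μM compound and E. coli DH5α, 3 × 10^6 CFU·mL−1. Schedules were: compound 30 min before a 6 h infection; co-addition for 6 h; or compound for 30, 60, 90 or 120 min plus 6 h infection. Supernatant TNF-α, IL-6, IL-10 and IL-12p70 were measured by ELISA. At least three experiments in triplicate.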

BMDC [11] = experiment: Inhibition of Escherichia coli K1 infection-induced immune response in C57BL/6 mouse BMDC assessed as reduction in IL-6 secretion at 25 uM pretreated for 60 to 120 mins followed by Escherichia coli K1 infection for 6 hrs by ELISA; assay type: functional, cell-based; in short: as §2
BMDC [12] = experiment: Inhibition of Escherichia coli DH5alpha infection-induced immune response in C57BL/6 mouse BMDC assessed as reduction in TNFalpha secretion at 25 uM pretreated for 60 to 120 mins followed by Escherichia coli DH5alpha infection for 6 hrs by ELISA; assay type: functional, cell-based; in short: as §3
BMDC [13] = experiment: Inhibition of Escherichia coli K1 infection-induced immune response in C57BL/6 mouse BMDC assessed as reduction in IL-12p70 secretion at 25 uM pretreated for 30 mins followed by Escherichia coli K1 infection for 6 hrs by ELISA; assay type: functional, cell-based; in short: as §2
BMDC [14] = experiment: Inhibition of LPS-induced immune response in C57BL/6 mouse BMDC assessed as increase in IL10 secretion at 25 uM treated 6 hrs post LPS-challenge measured after 30 mins by ELISA; assay type: functional, cell-based; in short: as §1
BMDC [15] = experiment: Inhibition of Escherichia coli DH5alpha infection-induced immune response in C57BL/6 mouse BMDC assessed as reduction in IL-12p70 secretion at 25 uM pretreated for 60 to 120 mins followed by Escherichia coli DH5alpha infection for 6 hrs by ELISA; assay type: functional, cell-based; in short: as §3
BMDC [16] = experiment: Increase in microRNA146a expression in LPS-induced C57BL/6 mouse BMDC at 25 uM pretreated for 30 mins followed by LPS-challenge measured after 6 hrs by qRT-PCR analysis; assay type: functional, cell-based
In short: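 Total RNA was extracted from BMDCs with TRIzol and reverse transcribed. miR-146a, miR-155 and miR-187 were quantified by real-time qPCR with gene-specific primers.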

BMDC [17] = experiment: Inhibition of Escherichia coli DH5alpha infection-induced immune response in C57BL/6 mouse BMDC assessed as reduction in IL-12p70 secretion at 25 uM pretreated for 30 mins followed by Escherichia coli DH5alpha infection for 6 hrs by ELISA; assay type: functional, cell-based; in short: as §3
BMDC [18] = experiment: Inhibition of LPS-induced immune response in C57BL/6 mouse BMDC assessed as reduction in TNFalpha secretion at 25 uM treated 6 hrs post LPS-challenge measured after 30 mins by ELISA; assay type: functional, cell-based; in short: as §1
BMDC [19] = experiment: Inhibition of Escherichia coli DH5alpha infection-induced immune response in C57BL/6 mouse BMDC assessed as increase in IL10 secretion at 25 uM pretreated for 30 mins followed by Escherichia coli DH5alpha infection for 6 hrs by ELISA; assay type: functional, cell-based; in short: as §3

## COc1ccc(-c2oc3cc(O)cc(O)c3c(=O)c2O)cc1O [TAMARIXETIN]
Mus musculus [1]
  Activity: Active
BMDC [2]
  Activity: Non-Toxic
Mus musculus [3]
  Activity: Active
BMDC [4]
  inhibition: Active
Mus musculus [5]
  Activity: Active
Mus musculus [6]
  Activity: Active
BMDC [7]
  inhibition: inactive
BMDC [8]
  inhibition: Active
BMDC [9]
  inhibition: inactive
BMDC [10]
  inhibition: Active
BMDC [11]
  inhibition: inactive
BMDC [12]
  inhibition: inactive
BMDC [13]
  inhibition: Active
BMDC [14]
  inhibition: Active
BMDC [15]
  inhibition: inactive
BMDC [16]
  Activity: Active
BMDC [17]
  inhibition: Active
BMDC [18]
  inhibition: Active
BMDC [19]
  inhibition: Active
